The source of these data is ChEMBL document CHEMBL4414643, “Pharmacokinetics of Phytocannabinoid Acids and Anticonvulsant Effect of Cannabidiolic Acid in a Mouse Model of Dravet Syndrome” (J Nat Prod, 2019).

Activity calls are given as the source filed them.

Data set [1] in a line: AUC in anesthetized C57BL/6J mouse plasma at 10 mg/kg, ip administered as single dose measured upto 240 mins in presence of tween-80 by LC-MS/MS analysis. Further details: dose 10 mg/kg, time < 4 hr, route intraperitoneal. It counts as ADME, organism-based. In outline: (§1)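 Male and female mice (C57BL/6J or C57BL/6J x 129 F1), postnatal days 21-28, single i.p. injection at 10 mL/kg in vegetable oil or ethanol–Tween 80–saline (1:1:18). Blood taken by cardiac puncture under isoflurane at time points 15–240 min. Plasma and PBS brain homogenate extracted with ice-cold acetonitrile, diazepam internal standard, quantified by LC-MS/MS. Mean concentrations per time point (n = 3-5); noncompartmental analysis.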

Data set [2] is described as follows: Tmax in anesthetized C57BL/6J mouse plasma at 10 mg/kg, ip administered as single dose measured upto 240 mins in presence of tween-80 by LC-MS/MS analysis. It counts as ADME, organism-based. Summed up: as §1
A short description of data set [3]: Cmax in anesthetized C57BL/6J mouse plasma at 10 mg/kg, ip administered as single dose measured upto 240 mins in presence of vegetable oil by LC-MS/MS analysis. It counts as ADME, organism-based. Further details: dose 10 mg/kg, route intraperitoneal. Summed up:
as §1

A short description of data set [4]: Tmax in anesthetized C57BL/6J mouse brain at 10 mg/kg, ip administered as single dose measured upto 240 mins in presence of tween-80 by LC-MS/MS analysis. It counts as ADME, organism-based. In outline:
as §1

Data set [5] in a line: Cmax in anesthetized C57BL/6J mouse brain at 10 mg/kg, ip administered as single dose measured upto 240 mins in presence of tween-80 by LC-MS/MS analysis. Type of data set: ADME, organism-based. Also noted: dose 10 mg/kg, route intraperitoneal. The settings on record: in vivo, 4 h. In outline:
as §1

Data set [6] in a line: Cmax in anesthetized C57BL/6J mouse plasma at 10 mg/kg, ip administered as single dose measured upto 240 mins by LC-MS/MS analysis. It counts as ADME, organism-based. Further details: dose 10 mg/kg, route intraperitoneal. In outline: as §1
Data set [7] is described as follows: Tmax in anesthetized C57BL/6J mouse brain at 10 mg/kg, ip administered as single dose measured upto 240 mins by LC-MS/MS analysis. Type of data set: ADME, organism-based. In outline: as §1
The nature of data set [8]: Half life in anesthetized C57BL/6J mouse plasma at 10 mg/kg, ip administered as single dose measured upto 240 mins by LC-MS/MS analysis. Type of data set: ADME, organism-based. Summed up: as §1
A short description of data set [9]: Cmax in anesthetized C57BL/6J mouse plasma at 10 mg/kg, ip administered as single dose measured upto 240 mins in presence of tween-80 by LC-MS/MS analysis. It counts as ADME, organism-based. Further details: dose 10 mg/kg, route intraperitoneal. Summed up:
as §1

Data set [10] in a line: Half life in anesthetized C57BL/6J mouse brain at 10 mg/kg, ip administered as single dose measured upto 240 mins in presence of tween-80 by LC-MS/MS analysis. It counts as ADME, organism-based. In outline: as §1
Data set [11] can be described thus: AUC in anesthetized C57BL/6J mouse brain at 10 mg/kg, ip administered as single dose measured upto 240 mins by LC-MS/MS analysis. Type of data set: ADME, organism-based. Further details: dose 10 mg/kg, time < 4 hr, route intraperitoneal. The settings on record: in vivo, 4 h. Summed up: as §1
Data set [12] in a line: AUC in anesthetized C57BL/6J mouse plasma at 10 mg/kg, ip administered as single dose measured upto 240 mins by LC-MS/MS analysis. It counts as ADME, organism-based. Further details: time < 4 hr, dose 10 mg/kg, route intraperitoneal. In outline: as §1
A short description of data set [13]: Tmax in anesthetized C57BL/6J mouse brain at 10 mg/kg, ip administered as single dose measured upto 240 mins in presence of vegetable oil by LC-MS/MS analysis. It counts as ADME, organism-based. Summed up: as §1
Data set [14] can be described thus: Half life in anesthetized C57BL/6J mouse plasma at 10 mg/kg, ip administered as single dose measured upto 240 mins in presence of vegetable oil by LC-MS/MS analysis. It counts as ADME, organism-based. In outline:
as §1

Data set [15] is described as follows: AUC in anesthetized C57BL/6J mouse brain at 10 mg/kg, ip administered as single dose measured upto 240 mins in presence of tween-80 by LC-MS/MS analysis. It counts as ADME, organism-based. Also noted: dose 10 mg/kg, time < 4 hr, route intraperitoneal. Conditions: in vivo, 4 h. In outline: as §1
Data set [16] can be described thus: Ratio of drug level in anesthetized C57BL/6J mouse brain to plasma at 5 mg/kg, ip administered as single dose measured upto 240 mins in presence of tween-80 by LC-MS/MS analysis. Type of data set: ADME, organism-based. The settings on record: read-out: BPR.
Data set [17] in a line: AUC in anesthetized C57BL/6J mouse brain at 10 mg/kg, ip administered as single dose measured upto 240 mins in presence of vegetable oil by LC-MS/MS analysis. Type of data set: ADME, organism-based. Also noted: dose 10 mg/kg, time < 4 hr, route intraperitoneal. The settings on record: in vivo, 4 h. Summed up:
as §1

A further data set concerns Mus musculus. The experiment in a line: Anticonvulsant activity against hyperthermia-induced seizure in Scn1aRX/+ mouse model of Dravet syndrome assessed as increase in generalized tonic-clonic seizure temperature threshold at 10 to 30 mg/kg, ip administered as single dose measured by RET-3 rectal probe. Type of data set: functional, organism-based.
The nature of data set [18]: AUC in anesthetized C57BL/6J mouse plasma at 10 mg/kg, ip administered as single dose measured upto 240 mins in presence of vegetable oil by LC-MS/MS analysis. Also noted: time < 4 hr, dose 10 mg/kg, route intraperitoneal. Type of data set: ADME, organism-based. In outline:
as §1

Data set [19] in a line: Cmax in anesthetized C57BL/6J mouse brain at 10 mg/kg, ip administered as single dose measured upto 240 mins by LC-MS/MS analysis. The settings on record: in vivo, 4 h. It counts as ADME, organism-based. Further details: dose 10 mg/kg, route intraperitoneal. Summed up: as §1
A short description of data set [20]: Tmax in anesthetized C57BL/6J mouse plasma at 10 mg/kg, ip administered as single dose measured upto 240 mins by LC-MS/MS analysis. Type of data set: ADME, organism-based. In outline: as §1
Data set [21] can be described thus: Partition coefficient, log P of compound. Type of data set: physicochemical. The settings on record: octanol/water.
The nature of data set [22]: Dissociation constant, pKa of compound. Type of data set: physicochemical.
Data set [23] is described as follows: Half life in anesthetized C57BL/6J mouse plasma at 10 mg/kg, ip administered as single dose measured upto 240 mins in presence of tween-80 by LC-MS/MS analysis. Type of data set: ADME, organism-based. In outline:
as §1

Data set [24] in a line: Tmax in anesthetized C57BL/6J mouse plasma at 10 mg/kg, ip administered as single dose measured upto 240 mins in presence of vegetable oil by LC-MS/MS analysis. It counts as ADME, organism-based. Summed up: as §1
Data set [25] can be described thus: Drug metabolism in brain of anesthetized C57BL/6J mouse at 10 mg/kg, ip by LC-MS/MS analysis. Type of data set: ADME, organism-based. Conditions: in vivo. Summed up: (§2)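 Mice aged 21-28 days postnatal received one i.p. dose (10 mL/kg), and plasma and brain were sampled at 15–240 min. Decarboxylated neutral cannabinoids were measured by LC-MS/MS against known standards, alongside the parent acid.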

Data set [26] in a line: Ratio of drug level in anesthetized C57BL/6J mouse brain to plasma at 5 mg/kg, ip administered as single dose measured upto 240 mins in presence of vegetable oil by LC-MS/MS analysis. It counts as ADME, organism-based. The settings on record: read-out: BPR.
Data set [27] is described as follows: Ratio of drug level in anesthetized C57BL/6J mouse brain to plasma at 10 mg/kg, ip administered as single dose measured upto 240 mins by LC-MS/MS analysis. It counts as ADME, organism-based. The settings on record: read-out: BPR. In outline:
as §1

The nature of data set [28]: Half life in anesthetized C57BL/6J mouse brain at 10 mg/kg, ip administered as single dose measured upto 240 mins by LC-MS/MS analysis. It counts as ADME, organism-based. In outline:
as §1

The nature of data set [29]: Cmax in anesthetized C57BL/6J mouse brain at 10 mg/kg, ip administered as single dose measured upto 240 mins in presence of vegetable oil by LC-MS/MS analysis. Type of data set: ADME, organism-based. Also noted: dose 10 mg/kg, route intraperitoneal. The settings on record: in vivo, 4 h. Summed up: as §1
The nature of data set [30]: Half life in anesthetized C57BL/6J mouse brain at 10 mg/kg, ip administered as single dose measured upto 240 mins in presence of vegetable oil by LC-MS/MS analysis. Type of data set: ADME, organism-based. In outline: as §1
Data set [31] is described as follows: Drug uptake in plasma of anesthetized C57BL/6J mouse at 10 mg/kg, ip by LC-MS/MS analysis. Type of data set: ADME, organism-based. Conditions: in vivo. Summed up: as §2
Data set [32] can be described thus: Drug metabolism in brain of anesthetized C57BL/6J mouse assessed as decrease in decarboxylation of parent compound at 10 mg/kg, ip by LC-MS/MS analysis. It counts as ADME, organism-based. The settings on record: in vivo. Summed up: as §2
A short description of data set [33]: Drug metabolism in plasma of anesthetized C57BL/6J mouse assessed as decrease in decarboxylation of parent compound at 10 mg/kg, ip by LC-MS/MS analysis. It counts as ADME, organism-based. The settings on record: in vivo. Summed up: as §2
The nature of data set [34]: Drug uptake in plasma of anesthetized C57BL/6J mouse assessed as purity of compound at 10 mg/kg, ip by LC-MS/MS analysis. It counts as ADME, organism-based. Conditions: in vivo. Summed up:
as §2

Take `C=C(C)[C@@H]1CCC(C)=C[C@H]1c1c(O)cc(CCCCC)c(C(=O)O)c1O` [CANNABIDIOLIC ACID]: the AUC at 4 h was 9970 ng·h/mL in data set [1], 78300 ng·h/mL in [12] and 78300 ng·h/mL in [18]. Also, the Tmax in [2] was 15 min; in data set [4], 30 min; in [7] it was 45 min; in [13], 45 min; in data set [20], 30 min; in [24], 30 min. For the same compound, the Cmax is 29600 ng/mL in data set [3]; 13.2 ng/mg in [5]; 29600 ng/mL in [6]; 17600 ng/mL in data set [9]; 2 ng/mg in [19]; 2 ng/mg in data set [29]. For the same compound, the half-life in data set [8] was 92 min; in data set [10], 67 min; in data set [14], 92 min; in [23] it was 55 min; in data set [28], 41 min; in data set [30], 41 min. The AUC in data set [11] is 183 µg·min/g; in data set [15], 1142 ng·min/g; in [17], 183 ng·min/g. The figures for the Kp at 4 h in data set [16], in data set [26] and in [27] were 1.9, 0.04 and 0.04, respectively. For the same compound, the outcome with Mus musculus was Active. This compound also showed a logP in data set [21] of 6.63. In data set [22], this compound displayed a pKa of 2.91. Further, the Drug metabolism result in [25] is on record as “Metabolite_Notdetected”. This compound also had a Drug uptake in data set [31] of 0.5%.

In the case of `CCCCCc1cc(O)c(C/C=C(\C)CCC=C(C)C)c(O)c1C(=O)O` [CANNABIGEROLIC ACID], the Cmax in data set [6] turned out to be 63500 ng/mL; in data set [19], 2.3 ng/mg. For the same compound, the Drug metabolism entry in data set [32] and in data set [33] was “Metabolite_Notdetected” each time. The results for the Tmax in data set [7] and in data set [20] were 30 min and 45 min, respectively. The values for the half-life in [8] and in [28] were 62 min and 31 min, respectively. In addition, the AUC in [11] came out at 94 µg·min/g. In data set [12], this compound had an AUC at 4 h of 99300 ng·h/mL. This compound yielded a logP in [21] of 7.35. The compound also showed a pKa in data set [22] of 2.92. In data set [27], the Kp at 4 h is 0.02.

Turning to `CCCCCc1cc2c(c(O)c1C(=O)O)[C@@H]1C=C(C)CC[C@H]1C(C)(C)O2` [DELTA9-TETRAHYDROCANNABINOLIC ACID A], the AUC at 4 h is 5630 ng·h/mL in [1], 5030 ng·h/mL in data set [12] and 5030 ng·h/mL in data set [18]. For the same compound, the Tmax in [2], in [20] and in [24] was 15 min throughout. The Cmax in [3] is 2800 ng/mL; in data set [5] (BLD = below limit of detection), “Bld”; in data set [6], 2800 ng/mL; in data set [9], 6900 ng/mL; in [19] (BLD = below limit of detection), “Bld”; in data set [29] (BLD = below limit of detection), “Bld”. Moreover, the half-life in [8] is 67 min; in data set [14], 67 min; in data set [23], 33 min. The logP in data set [21] is 6.25. Also, in data set [22], the pKa stood at 2.89. The Drug metabolism result in data set [25] is listed as “Metabolite_Notdetected”. Also, the Drug uptake came out at 95% in data set [34] and 1% in [31].
